Data reported in ChEMBL document CHEMBL5126600, “Discovery of the First-in-Class G9a/GLP Covalent Inhibitors” (J Med Chem, 2022).

Key:
[1] = target: T1, Histone-lysine N-methyltransferase EHMT2 (Homo sapiens, UniProt Q96KQ7); test: Binding affinity to human G9a (913 to 1193 residues) assessed as dissociation constant measured after 1 hr by isothermal titration calorimetry method
T1 sequence (Q96KQ7 whole entry): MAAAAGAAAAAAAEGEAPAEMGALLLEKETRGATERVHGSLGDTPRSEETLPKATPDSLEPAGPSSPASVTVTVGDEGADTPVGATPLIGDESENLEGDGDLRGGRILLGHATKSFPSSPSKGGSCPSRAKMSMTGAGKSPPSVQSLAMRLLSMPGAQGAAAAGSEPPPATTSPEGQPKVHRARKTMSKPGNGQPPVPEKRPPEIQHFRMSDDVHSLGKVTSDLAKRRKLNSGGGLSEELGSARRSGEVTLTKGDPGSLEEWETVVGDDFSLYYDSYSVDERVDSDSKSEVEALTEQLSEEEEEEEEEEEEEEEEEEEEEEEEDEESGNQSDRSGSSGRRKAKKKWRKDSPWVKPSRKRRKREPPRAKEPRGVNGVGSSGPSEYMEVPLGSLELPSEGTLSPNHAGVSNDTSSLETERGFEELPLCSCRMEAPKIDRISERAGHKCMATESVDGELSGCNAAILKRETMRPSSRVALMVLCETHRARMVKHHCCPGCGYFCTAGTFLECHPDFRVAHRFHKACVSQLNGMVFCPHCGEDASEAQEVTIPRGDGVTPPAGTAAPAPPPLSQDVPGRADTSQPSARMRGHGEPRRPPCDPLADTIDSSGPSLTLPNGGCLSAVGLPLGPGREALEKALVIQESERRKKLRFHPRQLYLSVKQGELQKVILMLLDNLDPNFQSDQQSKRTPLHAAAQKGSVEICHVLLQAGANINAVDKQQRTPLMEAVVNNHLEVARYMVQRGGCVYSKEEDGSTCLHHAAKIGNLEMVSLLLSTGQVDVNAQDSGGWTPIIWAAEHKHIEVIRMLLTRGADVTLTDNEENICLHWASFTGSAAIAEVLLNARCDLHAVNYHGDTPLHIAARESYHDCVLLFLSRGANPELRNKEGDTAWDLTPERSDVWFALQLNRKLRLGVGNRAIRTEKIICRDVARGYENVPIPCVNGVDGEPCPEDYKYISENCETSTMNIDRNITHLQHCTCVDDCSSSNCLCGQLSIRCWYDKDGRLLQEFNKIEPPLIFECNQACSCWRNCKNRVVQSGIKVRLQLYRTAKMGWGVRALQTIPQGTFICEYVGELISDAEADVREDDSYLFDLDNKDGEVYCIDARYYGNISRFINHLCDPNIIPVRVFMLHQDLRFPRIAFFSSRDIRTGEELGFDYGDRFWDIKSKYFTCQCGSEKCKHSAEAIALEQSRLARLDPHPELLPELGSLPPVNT
In short: (§1)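 ITC at 25 °C in 50 mM Tris-HCl pH 7.5, 150 mM NaCl, 1% DMSO; 500 μM compound in syringe titrated into 50 μM G9a or GLP catalytic domain in cell (initial 0.4 μL injection then 13 injections), stirring 750 rpm; run time about 50 min; single binding site fit; mean ± SD of two independent measurements.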

[2] = target: T1, Histone-lysine N-methyltransferase EHMT2; test: Inhibition of human G9a (913 to 1193 residues) using H3 peptide substrate preincubated for 5 mins followed by SAM addition measured after 10 mins by SAHH-coupled biochemical assay
[3] = target: T2, Histone-lysine N-methyltransferase EHMT1 (Homo sapiens, UniProt Q9H9B1); test: Inhibition of human GLP (982 to 1266 residues) using H3 peptide substrate preincubated for 5 mins followed by SAM addition measured after 10 mins by SAHH-coupled biochemical assay
T2 sequence (Q9H9B1 whole entry): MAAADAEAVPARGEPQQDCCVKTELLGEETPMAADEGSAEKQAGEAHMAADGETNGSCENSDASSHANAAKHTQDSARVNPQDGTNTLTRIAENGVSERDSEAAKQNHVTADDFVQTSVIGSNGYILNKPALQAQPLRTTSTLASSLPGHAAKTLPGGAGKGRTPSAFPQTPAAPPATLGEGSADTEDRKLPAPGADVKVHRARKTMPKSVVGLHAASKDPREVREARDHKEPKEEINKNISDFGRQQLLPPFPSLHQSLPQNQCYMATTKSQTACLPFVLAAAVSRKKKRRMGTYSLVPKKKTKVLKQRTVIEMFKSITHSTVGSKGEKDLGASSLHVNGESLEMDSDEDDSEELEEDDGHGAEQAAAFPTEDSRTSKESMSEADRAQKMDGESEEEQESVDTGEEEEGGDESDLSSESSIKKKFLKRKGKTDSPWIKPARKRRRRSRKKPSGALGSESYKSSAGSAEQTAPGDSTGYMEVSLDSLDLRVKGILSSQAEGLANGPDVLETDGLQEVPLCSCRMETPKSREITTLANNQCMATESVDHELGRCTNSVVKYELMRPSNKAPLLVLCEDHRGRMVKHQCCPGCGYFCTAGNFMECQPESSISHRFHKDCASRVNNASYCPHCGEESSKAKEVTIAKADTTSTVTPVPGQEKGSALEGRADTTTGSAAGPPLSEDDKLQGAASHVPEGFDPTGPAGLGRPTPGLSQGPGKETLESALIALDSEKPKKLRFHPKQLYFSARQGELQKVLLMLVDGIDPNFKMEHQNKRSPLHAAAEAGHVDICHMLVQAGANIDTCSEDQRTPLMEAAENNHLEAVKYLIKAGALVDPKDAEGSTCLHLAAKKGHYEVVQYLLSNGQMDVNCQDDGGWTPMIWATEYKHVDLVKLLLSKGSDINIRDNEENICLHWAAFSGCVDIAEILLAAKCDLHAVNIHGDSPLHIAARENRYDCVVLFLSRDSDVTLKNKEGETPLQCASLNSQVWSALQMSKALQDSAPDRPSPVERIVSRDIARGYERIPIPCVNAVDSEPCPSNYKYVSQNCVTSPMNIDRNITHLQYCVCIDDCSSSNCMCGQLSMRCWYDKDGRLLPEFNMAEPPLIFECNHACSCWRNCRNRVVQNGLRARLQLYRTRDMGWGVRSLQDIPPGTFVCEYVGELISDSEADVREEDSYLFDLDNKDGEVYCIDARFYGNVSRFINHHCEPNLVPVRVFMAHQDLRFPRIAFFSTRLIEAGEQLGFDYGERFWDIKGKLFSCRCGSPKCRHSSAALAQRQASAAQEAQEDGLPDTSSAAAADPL

[4] = target: T2, Histone-lysine N-methyltransferase EHMT1; test: Binding affinity to human GLP (982 to 1266 residues) assessed as dissociation constant measured after 1 hr by isothermal titration calorimetry method; in short: as §1
[5] = target: T3, Histone-lysine N-methyltransferase EHMT2 (Homo sapiens) (UniProt Q96KQ7); test: Inhibition of human G9a (913 to 1193 residues) assessed as covalent modification by measuring G9a adduct formation at 50 uM incubated for 1 hr by mass spectrometry relative to control
T3 sequence (whole entry): T1 sequence (Q96KQ7 whole entry)
In short: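 Purified G9a or GLP catalytic domain (5 μM) in 50 mM Tris-HCl pH 7.5, 150 mM NaCl incubated with 50 μM compound or DMSO at room temperature (1 h, or 30 and 60 min in time course); intact mass by ESI LC/MS-TOF; adduct % = adduct/(protein + adduct) × 100.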

SMILES	Kd [1]	IC50 [2]	IC50 [3]	Kd [4]	inhibition [5]
CCC(=O)Nc1cc(NC2CCN(C(C)C)CC2)c2cc(OC)c(OCCCN3CCCC3)cc2n1	0.048 µM	0.211 µM	0.151 µM	0.016 µM	–
C=CC(=O)Nc1nc(NC2CCN(C(C)C)CC2)c2cc(OC)c(OCCCN3CCCC3)cc2n1	–	–	–	–	40%
